In ChEMBL document CHEMBL1158579, “Antimicrobial triterpenoid glycosides from Cephalaria scoparia” (2010):
Values after ≈ are worked out from the molar mass of the structure shown.

Assays:
Escherichia coli = experiment: Antimicrobial activity against Escherichia coli ATCC 23999 after 24 hrs by microdilution assay; format: functional
How it was run: (§1)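 Broth microdilution MIC in Mueller-Hinton broth. Inocula came from 24 h broth cultures grown at 37 °C, were adjusted to 0.5 McFarland and diluted 1:100 in broth. Compounds were tested at final concentrations of 256 to 0.5 µg/mL, with gentamycin at 128 to 0.25 µg/mL. Sealed plates were incubated 24 h at 37 °C. MIC was the lowest concentration with no visible growth. Clear wells were subcultured onto Mueller-Hinton agar. Triplicate.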

Pseudomonas aeruginosa = experiment: Antimicrobial activity against Pseudomonas aeruginosa ATCC 27853 after 24 hrs by microdilution assay; format: functional; how it was run: as §1
Salmonella enterica = experiment: Antimicrobial activity against Salmonella Typhimurium CCM 5445 after 24 hrs by microdilution assay; format: functional, Salmonella enterica subsp. enterica serovar Typhimurium; how it was run: as §1
Klebsiella pneumoniae = experiment: Antimicrobial activity against Klebsiella pneumoniae CCM 2318 after 24 hrs by microdilution assay; format: functional; how it was run: as §1
Staphylococcus aureus = experiment: Antimicrobial activity against Staphylococcus aureus ATCC 6538-P after 24 hrs by microdilution assay; format: functional; how it was run: as §1
[1] = tested on: Staphylococcus epidermidis; experiment: Antimicrobial activity against Staphylococcus epidermidis ATCC 12228 after 24 hrs by microdilution assay; format: functional; how it was run: as §1
Bacillus cereus = experiment: Antimicrobial activity against Bacillus cereus ATCC 7064 after 24 hrs by microdilution assay; format: functional; how it was run: as §1
Enterococcus faecalis = experiment: Antimicrobial activity against Enterococcus faecalis ATCC 29212 after 24 hrs by microdilution assay; format: functional; how it was run: as §1

C[C@@H]1O[C@@H](O[C@H]2[C@H](OC(=O)[C@]34CCC(C)(C)C[C@@H]3C3=CC[C@@H]5[C@@]6(C)CC[C@H](O[C@@H]7OC[C@H](O)[C@H](O)[C@H]7O)C(C)(C)[C@@H]6CC[C@@]5(C)[C@]3(C)CC4)O[C@H](CO[C@@H]3O[C@H](CO)[C@@H](O)[C@H](O)[C@H]3O)[C@@H](O)[C@@H]2O)[C@H](O)[C@H](O)[C@H]1O [SCOPOSIDE A]
MIC (Escherichia coli; ATCC 23999, 24 h): 8 µg/mL (≈ 7.55 µM)
MIC (Pseudomonas aeruginosa; ATCC 27853, 24 h): 64 µg/mL (≈ 60.4 µM)
MIC (Salmonella enterica; CCM 5445, 24 h): 128 µg/mL (≈ 121 µM)
MIC (Klebsiella pneumoniae; CCM 2318, 24 h): 64 µg/mL (≈ 60.4 µM)
MIC (Staphylococcus aureus): 128 µg/mL (≈ 121 µM)
MIC ([1]; ATCC 12228, 24 h): 64 µg/mL (≈ 60.4 µM)
MIC (Bacillus cereus; ATCC 7064, 24 h): 16 µg/mL (≈ 15.1 µM)
MIC (Enterococcus faecalis; ATCC 29212, 24 h): 32 µg/mL (≈ 30.2 µM)

C[C@@H]1O[C@@H](O[C@H]2[C@H](O[C@H]3CC[C@]4(C)[C@H]5CC=C6[C@H]7CC(C)(C)CC[C@]7(C(=O)O[C@@H]7O[C@H](CO[C@@H]8O[C@H](CO)[C@@H](O)[C@H](O)[C@H]8O)[C@@H](O)[C@H](O)[C@H]7O)CC[C@@]6(C)[C@]5(C)CC[C@H]4C3(C)C)OC[C@H](O)[C@@H]2O[C@@H]2OC[C@@H](O[C@@H]3O[C@H](CO)[C@@H](O)[C@H](O)[C@H]3O)[C@H](O)[C@H]2O)[C@H](O)[C@H](O[C@@H]2OC[C@@H](O)[C@H](O)[C@H]2O)[C@H]1O [SCOPOSIDE C]
MIC (Escherichia coli; ATCC 23999, 24 h): 128 µg/mL (≈ 86.2 µM)
MIC (Pseudomonas aeruginosa; ATCC 27853, 24 h): 128 µg/mL (≈ 86.2 µM)
MIC (Salmonella enterica; CCM 5445, 24 h): 64 µg/mL (≈ 43.1 µM)
MIC (Klebsiella pneumoniae; CCM 2318, 24 h): 64 µg/mL (≈ 43.1 µM)
MIC (Staphylococcus aureus): 64 µg/mL (≈ 43.1 µM)
MIC ([1]; ATCC 12228, 24 h): 64 µg/mL (≈ 43.1 µM)
MIC (Bacillus cereus; ATCC 7064, 24 h): 32 µg/mL (≈ 21.5 µM)
MIC (Enterococcus faecalis; ATCC 29212, 24 h): 32 µg/mL (≈ 21.5 µM)

GENTAMICIN
MIC (Escherichia coli): 1 µg/mL
MIC (Pseudomonas aeruginosa): 2 µg/mL
MIC (Salmonella enterica; Salmonella enterica subsp. enterica serovar Typhimurium): 1 µg/mL
MIC (Klebsiella pneumoniae): 4 µg/mL
MIC (Staphylococcus aureus): 1 µg/mL
MIC [1]: 1 µg/mL
MIC (Bacillus cereus): 4 µg/mL
MIC (Enterococcus faecalis): 16 µg/mL

C[C@@H]1O[C@@H](O[C@H]2[C@H](O)[C@@H](O)[C@H](O[C@H]3CC[C@]4(C)[C@H]5CC=C6[C@H]7CC(C)(C)CC[C@]7(C(=O)O[C@@H]7O[C@H](CO[C@@H]8O[C@H](CO)[C@@H](O)[C@H](O)[C@H]8O)[C@@H](O)[C@H](O)[C@H]7O)CC[C@@]6(C)[C@]5(C)CC[C@H]4C3(C)C)O[C@@H]2CO)[C@H](O)[C@H](O[C@@H]2OC[C@@H](O[C@@H]3OC[C@@H](O)[C@H](O)[C@H]3O)[C@H](O)[C@H]2O)[C@H]1O [SCOPOSIDE B]
MIC (Escherichia coli; ATCC 23999, 24 h): 128 µg/mL (≈ 94.6 µM)
MIC (Pseudomonas aeruginosa; ATCC 27853, 24 h): 64 µg/mL (≈ 47.3 µM)
MIC (Salmonella enterica; CCM 5445, 24 h): 64 µg/mL (≈ 47.3 µM)
MIC (Klebsiella pneumoniae; CCM 2318, 24 h): 64 µg/mL (≈ 47.3 µM)
MIC (Staphylococcus aureus): 256 µg/mL (≈ 189 µM)
MIC ([1]; ATCC 12228, 24 h): 128 µg/mL (≈ 94.6 µM)
MIC (Bacillus cereus; ATCC 7064, 24 h): 16 µg/mL (≈ 11.8 µM)
MIC (Enterococcus faecalis; ATCC 29212, 24 h): 64 µg/mL (≈ 47.3 µM)
